Reference: ChEMBL document CHEMBL2040781, “Design, synthesis, and biological evaluation of chromone-based p38 MAP kinase inhibitors” (J Med Chem, 2011)
The source made the active and inactive calls. The rule behind the calls is not given here.

Key:
[1] = target: SRSF protein kinase 1 (Homo sapiens) (UniProt Q96SB4); test: Inhibition of human SRPK1 assessed as remaining activity at 0.8 uM after 40 mins by scintillation counting
[2] = test system: MCF7; test: Antiproliferative activity against human MCF7 cells at 1 uM after 4 hrs by prestoblue cell viability assay; assay type: functional, cell-based
[3] = test system: MCF7; test: Potentiation of anisomycin-mediated cytotoxicity in human MCF7 cells at 1 uM after 4 hrs by prestoblue cell viability assay; assay type: functional, cell-based
[4] = test system: MDA-MB-436; test: Potentiation of doxorubicin-mediated cytotoxicity in p53-deficient human MDA-MB-436 cells at 1 uM after 4 hrs by prestoblue cell viability assay; assay type: functional, cell-based
[5] = target: Tyrosine-protein kinase ABL1 (Homo sapiens) (UniProt P00519); test: Inhibition of human Abl assessed as remaining activity at 0.8 uM after 40 mins by scintillation counting
[6] = target: Cyclin-dependent kinase 1/cyclin B1 (Homo sapiens) (UniProt P06493+P14635); test: Inhibition of human CDK1/cyclinB assessed as remaining activity at 0.8 uM after 40 mins by scintillation counting; assay type: protein-complex assay
[7] = target: CDK9/cyclin T1 (Homo sapiens) (UniProt O60563+P50750); test: Inhibition of human CDK9/cyclin T1 assessed as remaining activity at 0.8 uM after 40 mins by scintillation counting; assay type: protein-complex assay
[8] = target: Casein kinase II subunit alpha' (Homo sapiens) (UniProt P19784); test: Inhibition of human CK2alpha2 assessed as remaining activity at 0.8 uM after 40 mins by scintillation counting
[9] = target: Serine/threonine-protein kinase 17A (Homo sapiens) (UniProt Q9UEE5); test: Inhibition of human DRAK1 assessed as remaining activity at 0.8 uM after 40 mins by scintillation counting
[10] = target: Eukaryotic elongation factor 2 kinase (Homo sapiens) (UniProt O00418); test: Inhibition of human eEF-2K assessed as remaining activity at 0.8 uM after 40 mins by scintillation counting
[11] = target: Epidermal growth factor receptor (Homo sapiens) (UniProt P00533); test: Inhibition of human EGFR assessed as remaining activity at 0.8 uM after 40 mins by scintillation counting
[12] = target: Ephrin type-A receptor 5 (Homo sapiens) (UniProt P54756); test: Inhibition of human EphA5 assessed as remaining activity at 0.8 uM after 40 mins by scintillation counting
[13] = target: Ephrin type-B receptor 4 (Homo sapiens) (UniProt P54760); test: Inhibition of human EphB4 assessed as remaining activity at 0.8 uM after 40 mins by scintillation counting
[14] = target: Tyrosine-protein kinase Fyn (Homo sapiens) (UniProt P06241); test: Inhibition of human Fyn assessed as remaining activity at 0.8 uM after 40 mins by scintillation counting
[15] = target: Insulin-like growth factor 1 receptor (Homo sapiens) (UniProt P08069); test: Inhibition of human IGF-1R assessed as remaining activity at 0.8 uM after 40 mins by scintillation counting
[16] = target: Mitogen-activated protein kinase 8 (Homo sapiens) (UniProt P45983); test: Inhibition of human JNK1alpha1 assessed as remaining activity at 0.8 uM after 40 mins by scintillation counting
[17] = target: Mitogen-activated protein kinase 9 (Homo sapiens) (UniProt P45984); test: Inhibition of human JNK2alpha2 assessed as remaining activity at 0.8 uM after 40 mins by scintillation counting
[18] = target: Vascular endothelial growth factor receptor 2 (Homo sapiens) (UniProt P35968); test: Inhibition of human KDR assessed as remaining activity at 0.8 uM after 40 mins by scintillation counting
[19] = target: Serine/threonine-protein kinase 10 (Homo sapiens) (UniProt O94804); test: Inhibition of human LOK assessed as remaining activity at 0.8 uM after 40 mins by scintillation counting
[20] = target: Mitogen-activated protein kinase kinase kinase 9 (Homo sapiens) (UniProt P80192); test: Inhibition of human MLK1 assessed as remaining activity at 0.8 uM after 40 mins by scintillation counting
[21] = target: Serine/threonine-protein kinase Nek2 (Homo sapiens) (UniProt P51955); test: Inhibition of human NEK2 assessed as remaining activity at 0.8 uM after 40 mins by scintillation counting
[22] = target: Platelet-derived growth factor receptor beta (Homo sapiens) (UniProt P09619); test: Inhibition of human PDGFRbeta assessed as remaining activity at 0.8 uM after 40 mins by scintillation counting
[23] = species on record: Homo sapiens; test: Inhibition of human PKA assessed as remaining activity at 0.8 uM after 40 mins by scintillation counting
[24] = target: RAC-alpha serine/threonine-protein kinase (Homo sapiens) (UniProt P31749); test: Inhibition of human PKBalpha assessed as remaining activity at 0.8 uM after 40 mins by scintillation counting
[25] = target: Protein kinase C alpha type (Homo sapiens) (UniProt P17252); test: Inhibition of human PKCalpha assessed as remaining activity at 0.8 uM after 40 mins by scintillation counting
[26] = target: Protein kinase C theta type (Homo sapiens) (UniProt Q04759); test: Inhibition of human PKCtheta assessed as remaining activity at 0.8 uM after 40 mins by scintillation counting
[27] = target: MAP kinase-activated protein kinase 5 (Homo sapiens) (UniProt Q8IW41); test: Inhibition of human PRAK assessed as remaining activity at 0.8 uM after 40 mins by scintillation counting
[28] = target: Rho-associated protein kinase 1 (Homo sapiens) (UniProt Q13464); test: Inhibition of human ROCK-I assessed as remaining activity at 0.8 uM after 40 mins by scintillation counting
[29] = target: Tyrosine-protein kinase receptor TYRO3 (Homo sapiens) (UniProt Q06418); test: Inhibition of human Rse assessed as remaining activity at 0.8 uM after 40 mins by scintillation counting
[30] = target: Ribosomal protein S6 kinase alpha-1 (Homo sapiens) (UniProt Q15418); test: Inhibition of human Rsk1 assessed as remaining activity at 0.8 uM after 40 mins by scintillation counting
[31] = target: Mitogen-activated protein kinase 11 (Homo sapiens) (UniProt Q15759); test: Inhibition of human SAPK2b assessed as remaining activity at 0.8 uM after 40 mins by scintillation counting
[32] = target: Mitogen-activated protein kinase 12 (Homo sapiens) (UniProt P53778); test: Inhibition of human SAPK3 assessed as remaining activity at 0.8 uM after 40 mins by scintillation counting
[33] = target: Mitogen-activated protein kinase 14 (Homo sapiens, UniProt Q16539); test: Inhibition of anisomycin-induced p38alpha MAPK signalling in human MCF7 cells assessed as inhibition of ATF2 activation at 0.5 uM after 30 mins by SDS PAGE analysis; assay type: cell-based
Summary of the method: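 MCF-7 cells were preincubated with the compound at the indicated doses for 30 min, then stimulated with 10 μg/mL anisomycin for another 30 min. Total cell lysates were resolved by SDS-PAGE and immunoblotted with antibodies against phosphorylated ATF2, p38 and HSP27, with tubulin as the loading control.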

[34] = test system: MCF7; test: Effect on p38alpha protein level in human MCF7 cells; assay type: functional, cell-based

Sequence of Ephrin type-B receptor 4 (Homo sapiens) (P54760 whole entry): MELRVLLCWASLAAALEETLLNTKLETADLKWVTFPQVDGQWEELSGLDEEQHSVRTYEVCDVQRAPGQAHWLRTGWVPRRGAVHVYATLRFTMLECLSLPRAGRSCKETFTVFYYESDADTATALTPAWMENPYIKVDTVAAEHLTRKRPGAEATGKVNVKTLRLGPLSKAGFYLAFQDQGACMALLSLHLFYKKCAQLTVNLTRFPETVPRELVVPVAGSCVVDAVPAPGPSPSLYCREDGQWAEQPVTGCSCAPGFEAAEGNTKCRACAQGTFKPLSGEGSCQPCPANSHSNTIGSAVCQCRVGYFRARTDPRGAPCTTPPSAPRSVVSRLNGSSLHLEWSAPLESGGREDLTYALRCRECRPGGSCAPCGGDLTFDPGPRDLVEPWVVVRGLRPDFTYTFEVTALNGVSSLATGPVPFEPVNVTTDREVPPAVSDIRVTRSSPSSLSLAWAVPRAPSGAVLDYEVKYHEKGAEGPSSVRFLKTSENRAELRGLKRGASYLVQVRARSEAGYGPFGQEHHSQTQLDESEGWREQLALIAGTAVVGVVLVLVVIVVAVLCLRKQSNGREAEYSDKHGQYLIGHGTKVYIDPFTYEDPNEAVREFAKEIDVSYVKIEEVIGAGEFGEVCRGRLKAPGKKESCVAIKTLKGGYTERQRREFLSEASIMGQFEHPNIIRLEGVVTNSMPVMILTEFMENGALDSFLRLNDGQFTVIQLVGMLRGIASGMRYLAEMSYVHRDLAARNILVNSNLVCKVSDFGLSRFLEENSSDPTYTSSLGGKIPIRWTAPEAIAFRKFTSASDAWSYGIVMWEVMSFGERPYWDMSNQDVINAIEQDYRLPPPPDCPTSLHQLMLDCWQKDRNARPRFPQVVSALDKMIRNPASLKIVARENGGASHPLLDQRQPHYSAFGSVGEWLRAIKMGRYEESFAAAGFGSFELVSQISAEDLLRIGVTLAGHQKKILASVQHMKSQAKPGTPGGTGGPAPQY
Sequence of Ephrin type-A receptor 5 (Homo sapiens) (P54756 whole entry): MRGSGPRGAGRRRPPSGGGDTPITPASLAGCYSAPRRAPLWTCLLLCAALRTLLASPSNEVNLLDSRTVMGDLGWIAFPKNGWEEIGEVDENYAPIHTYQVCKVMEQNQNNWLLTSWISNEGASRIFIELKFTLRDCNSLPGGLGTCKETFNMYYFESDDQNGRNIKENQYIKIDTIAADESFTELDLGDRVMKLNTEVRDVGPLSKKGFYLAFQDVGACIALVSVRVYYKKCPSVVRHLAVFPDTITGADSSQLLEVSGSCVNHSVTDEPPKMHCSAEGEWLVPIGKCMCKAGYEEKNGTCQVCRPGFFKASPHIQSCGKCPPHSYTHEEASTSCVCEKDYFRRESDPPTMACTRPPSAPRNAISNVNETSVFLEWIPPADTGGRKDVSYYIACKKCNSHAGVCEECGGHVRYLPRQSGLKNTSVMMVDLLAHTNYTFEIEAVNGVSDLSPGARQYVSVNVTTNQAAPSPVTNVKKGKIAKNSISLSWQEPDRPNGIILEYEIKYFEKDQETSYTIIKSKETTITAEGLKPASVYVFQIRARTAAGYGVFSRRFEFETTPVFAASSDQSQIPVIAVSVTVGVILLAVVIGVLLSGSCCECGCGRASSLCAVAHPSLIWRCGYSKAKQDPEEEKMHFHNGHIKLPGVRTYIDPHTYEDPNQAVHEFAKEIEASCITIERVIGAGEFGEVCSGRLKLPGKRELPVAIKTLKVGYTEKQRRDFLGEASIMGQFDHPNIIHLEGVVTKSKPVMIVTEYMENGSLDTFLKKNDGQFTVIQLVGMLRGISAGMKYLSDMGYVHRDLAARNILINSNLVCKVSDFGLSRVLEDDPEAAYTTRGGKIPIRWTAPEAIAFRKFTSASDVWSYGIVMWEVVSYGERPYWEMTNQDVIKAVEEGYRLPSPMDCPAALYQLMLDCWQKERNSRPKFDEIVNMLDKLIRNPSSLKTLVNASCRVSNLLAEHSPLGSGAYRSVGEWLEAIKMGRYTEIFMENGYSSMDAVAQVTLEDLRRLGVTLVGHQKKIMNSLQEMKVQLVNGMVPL
Sequence of Cyclin-dependent kinase 1/cyclin B1 (Homo sapiens) (P06493 whole entry, looked up): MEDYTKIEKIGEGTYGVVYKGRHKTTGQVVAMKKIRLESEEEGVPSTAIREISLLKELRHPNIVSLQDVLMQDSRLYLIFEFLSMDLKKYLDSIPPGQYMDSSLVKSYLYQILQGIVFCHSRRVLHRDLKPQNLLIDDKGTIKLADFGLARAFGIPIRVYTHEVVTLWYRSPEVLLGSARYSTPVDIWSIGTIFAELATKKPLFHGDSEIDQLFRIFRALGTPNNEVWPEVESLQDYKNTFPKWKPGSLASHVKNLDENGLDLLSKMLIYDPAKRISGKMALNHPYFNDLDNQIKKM
Sequence of Cyclin-dependent kinase 1/cyclin B1 (Homo sapiens) (P14635 whole entry, looked up): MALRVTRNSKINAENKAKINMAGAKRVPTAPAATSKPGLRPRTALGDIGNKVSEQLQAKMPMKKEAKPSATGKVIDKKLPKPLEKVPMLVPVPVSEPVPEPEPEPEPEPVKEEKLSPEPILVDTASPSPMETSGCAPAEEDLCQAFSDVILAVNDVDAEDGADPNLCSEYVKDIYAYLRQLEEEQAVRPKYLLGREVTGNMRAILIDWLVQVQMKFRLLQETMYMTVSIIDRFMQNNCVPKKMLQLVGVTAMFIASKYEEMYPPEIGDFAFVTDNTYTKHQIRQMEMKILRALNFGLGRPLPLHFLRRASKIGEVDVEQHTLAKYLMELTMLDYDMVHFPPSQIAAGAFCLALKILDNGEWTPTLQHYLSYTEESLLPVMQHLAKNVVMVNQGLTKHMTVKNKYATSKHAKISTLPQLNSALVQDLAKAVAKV
Sequence of Serine/threonine-protein kinase 10 (Homo sapiens) (O94804 whole entry, looked up): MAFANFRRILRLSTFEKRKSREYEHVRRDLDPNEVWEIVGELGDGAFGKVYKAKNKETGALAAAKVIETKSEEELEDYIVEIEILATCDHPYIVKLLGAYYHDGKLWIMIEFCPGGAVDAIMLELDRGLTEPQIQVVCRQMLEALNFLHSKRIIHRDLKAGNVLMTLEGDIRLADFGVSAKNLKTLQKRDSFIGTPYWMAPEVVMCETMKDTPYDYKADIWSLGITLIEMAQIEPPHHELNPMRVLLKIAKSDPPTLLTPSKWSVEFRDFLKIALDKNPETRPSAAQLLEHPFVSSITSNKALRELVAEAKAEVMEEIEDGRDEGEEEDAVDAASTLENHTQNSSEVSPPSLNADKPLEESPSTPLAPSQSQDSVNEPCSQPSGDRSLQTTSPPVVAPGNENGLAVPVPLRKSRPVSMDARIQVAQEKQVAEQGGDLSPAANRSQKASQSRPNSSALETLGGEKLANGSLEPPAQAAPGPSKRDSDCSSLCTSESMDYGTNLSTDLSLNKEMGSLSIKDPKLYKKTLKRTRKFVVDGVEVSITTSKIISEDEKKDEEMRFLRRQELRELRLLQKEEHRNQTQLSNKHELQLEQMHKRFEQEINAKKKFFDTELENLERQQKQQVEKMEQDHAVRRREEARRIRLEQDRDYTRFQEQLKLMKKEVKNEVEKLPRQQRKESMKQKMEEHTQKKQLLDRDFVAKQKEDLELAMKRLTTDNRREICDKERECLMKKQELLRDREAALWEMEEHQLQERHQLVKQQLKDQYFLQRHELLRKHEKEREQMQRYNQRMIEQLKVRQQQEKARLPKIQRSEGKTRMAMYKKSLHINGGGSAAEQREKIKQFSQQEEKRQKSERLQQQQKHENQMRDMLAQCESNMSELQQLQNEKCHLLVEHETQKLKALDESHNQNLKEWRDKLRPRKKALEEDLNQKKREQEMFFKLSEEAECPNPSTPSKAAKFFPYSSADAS
Sequence of Platelet-derived growth factor receptor beta (Homo sapiens) (P09619 whole entry): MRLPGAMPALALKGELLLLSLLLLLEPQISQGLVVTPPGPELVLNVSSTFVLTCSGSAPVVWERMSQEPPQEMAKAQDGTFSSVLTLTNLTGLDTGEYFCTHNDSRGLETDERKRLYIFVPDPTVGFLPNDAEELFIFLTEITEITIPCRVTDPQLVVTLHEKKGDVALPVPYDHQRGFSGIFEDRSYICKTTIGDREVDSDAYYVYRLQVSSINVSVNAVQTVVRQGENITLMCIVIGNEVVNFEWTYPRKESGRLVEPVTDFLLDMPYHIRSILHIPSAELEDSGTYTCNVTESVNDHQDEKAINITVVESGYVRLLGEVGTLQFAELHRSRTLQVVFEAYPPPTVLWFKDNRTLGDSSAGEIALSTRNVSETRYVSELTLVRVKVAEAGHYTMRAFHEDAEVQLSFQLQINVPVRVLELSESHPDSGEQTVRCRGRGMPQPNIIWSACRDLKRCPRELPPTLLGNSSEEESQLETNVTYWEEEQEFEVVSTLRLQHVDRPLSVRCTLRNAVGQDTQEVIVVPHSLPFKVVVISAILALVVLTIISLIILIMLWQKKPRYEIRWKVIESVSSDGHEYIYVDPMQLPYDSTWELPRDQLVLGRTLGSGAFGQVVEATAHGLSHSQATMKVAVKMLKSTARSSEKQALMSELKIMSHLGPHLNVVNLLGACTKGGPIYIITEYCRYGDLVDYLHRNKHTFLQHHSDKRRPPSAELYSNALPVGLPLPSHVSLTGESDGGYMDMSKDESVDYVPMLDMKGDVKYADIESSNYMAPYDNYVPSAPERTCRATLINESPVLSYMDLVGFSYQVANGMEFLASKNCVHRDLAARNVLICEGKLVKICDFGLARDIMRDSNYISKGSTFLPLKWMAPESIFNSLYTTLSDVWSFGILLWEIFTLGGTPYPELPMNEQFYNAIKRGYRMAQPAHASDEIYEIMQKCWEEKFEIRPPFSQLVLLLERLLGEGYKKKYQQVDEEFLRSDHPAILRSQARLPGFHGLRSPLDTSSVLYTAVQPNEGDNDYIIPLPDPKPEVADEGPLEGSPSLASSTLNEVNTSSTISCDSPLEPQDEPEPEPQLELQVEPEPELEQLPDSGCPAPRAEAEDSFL

CC(C)Nc1cc(-c2oc3ccccc3c(=O)c2-c2ccc(F)cc2)ccn1
Activity [1]: 109%
Activity [2]: inactive
Activity [3]: inactive
Activity [4]: inactive
Activity [5]: 111%
Activity [6]: 95%
Activity [7]: 96%
Activity [8]: 105%
Activity [9]: 107%
Activity [10]: 100%
Activity [11]: 106%
Activity [12]: 103%
Activity [13]: 97%
Activity [14]: 100%
Activity [15]: 94%
Activity [16]: 84%
Activity [17]: 58%
Activity [18]: 98%
Activity [19]: 102%
Activity [20]: 95%
Activity [21]: 98%
Activity [22]: 107%
Activity [23]: 114%
Activity [24]: 100%
Activity [25]: 96%
Activity [26]: 95%
Activity [27]: 72%
Activity [28]: 94%
Activity [29]: 98%
Activity [30]: 104%
Activity [31]: -3%
Activity [32]: 96%

O=c1c(-c2ccc(F)cc2)c(-c2ccnc(NC3CCCCC3)c2)oc2ccccc12
Activity [1]: 116%
inhibition [33]: Active
Activity [2]: inactive
Activity [3]: inactive
Activity [4]: inactive
Activity [34]: inactive
Activity [5]: 106%
Activity [6]: 93%
Activity [7]: 93%
Activity [8]: 104%
Activity [9]: 111%
Activity [10]: 101%
Activity [11]: 114%
Activity [12]: 104%
Activity [13]: 98%
Activity [14]: 103%
Activity [15]: 100%
Activity [16]: 96%
Activity [17]: 71%
Activity [18]: 101%
Activity [19]: 94%
Activity [20]: 101%
Activity [21]: 98%
Activity [22]: 105%
Activity [23]: 118%
Activity [24]: 107%
Activity [25]: 102%
Activity [26]: 102%
Activity [27]: 66%
Activity [28]: 106%
Activity [29]: 91%
Activity [30]: 104%
Activity [31]: 9%
Activity [32]: 97%
